# Data as given in PubChem BioAssay AID624466 (The Scripps Research Institute Molecular Screening Center, 2012).
# About 5,400 (1.5%) of roughly 360,000 compounds were called active. The sample holds actives, similar compounds and a random draw of the others, so the mix is not that of the screen. Unmarked numbers belong to inactive results.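 Rule for the calls: active = inhibition above a per-plate cutoff, the mean inhibition of test compounds on that plate plus 3 SD (cut at about 49% in these data); inactive = the rest.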
# Biological target: Trace amine-associated receptor 1 (Homo sapiens) (UniProt Q96RJ0)
# Experiment: human TAAR1 antagonists, primary screen, Fluo-8 calcium fluorescence, CHO RD-HGA16 cells (AID 624466);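 note: 0% = DMSO plus EC80 beta-PEA response and 100% = DMSO alone without agonist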
# Conditions: CHO RD-HGA16 TAAR1, Fluo-8 calcium fluorescence, antagonist; at 3 µM; hits give high values
# Summary of the method: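 test system = CHO RD-HGA16 cells bearing hTAAR1 | replication = singlicate | controls = DMSO-only wells and EC80 β-PEA-stimulated wells | reagent = EC80 β-phenethylamine stimulus | read-out basis = percent inhibition of PEA-evoked calcium signal, max/basal emission ratio | schedule = seeding 17-24 h prior, 75-min 37 °C, 30-min RT dye loading | signal = kinetic Fluo-8 calcium fluorescence measurement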
# Sequence of Trace amine-associated receptor 1 (Homo sapiens) (Q96RJ0 whole entry, looked up): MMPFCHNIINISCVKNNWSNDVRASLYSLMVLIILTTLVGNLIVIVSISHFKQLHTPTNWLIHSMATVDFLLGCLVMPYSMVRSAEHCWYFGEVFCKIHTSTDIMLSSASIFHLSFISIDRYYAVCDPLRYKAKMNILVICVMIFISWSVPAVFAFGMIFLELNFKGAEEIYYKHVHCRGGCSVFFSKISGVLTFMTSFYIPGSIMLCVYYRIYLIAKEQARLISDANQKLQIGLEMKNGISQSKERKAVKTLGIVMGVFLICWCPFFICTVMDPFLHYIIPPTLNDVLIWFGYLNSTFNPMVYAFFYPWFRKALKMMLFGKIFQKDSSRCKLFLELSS
row,SMILES,inhibition
1,C/C(=N\N1CCN(Cc2ccc(C)cc2)CC1)c1ccco1,-4.82%
2,O=C(CN1CCN(S(=O)(=O)c2cccc(Cl)c2)CC1)N1CCCCC1,6.11%
3,Cc1nn2c(NCCN(C)C)c3c(nc2c1-c1ccccc1)CCC3,-32.4%
4,O=C(CSc1nc2ccccc2c(=O)n1CCCO)N1CCc2ccccc21,-4.55%
5,Nc1nnc(SCC(=O)Nc2ccc3nc(SCC(=O)Nc4ccccc4)sc3c2)s1,48.9% (active)
6,COc1cc(/C=N\NC(=O)c2nonc2N)c(OC)cc1Br,-10.8%
7,O=C(CSc1nnc(-c2ccco2)o1)NCC(=O)c1ccccc1,-36%
8,COc1ccc(S(=O)(=O)Nc2ccc3c(c2)C(=O)N([C@H](C)CO)C[C@H](C)[C@@H](CN(C)C)OCCCC[C@H](C)O3)cc1,-3.5%
9,Cc1ccc(-c2nc3c(Cl)cc(C(F)(F)F)cn3c2Cc2cccc(Cl)c2)cc1,3.71%
10,CSc1ncccc1C(=O)N1CCCC(Nc2ccc(F)c(F)c2)C1 (centres undefined),4.84%
11,COC(=O)C1=C(C)N(Cc2ccccc2C(F)(F)F)C(=NCc2ccc(C(F)(F)F)cc2)NC1c1ccc(F)cc1 (centres undefined),-31.9%
12,Cc1ccc(/C=N/NC(=O)C2=NNC(c3ccccc3)(c3ccccc3)C2)c(O)c1,0.27%
13,CC(C)(C)C1CCC(=O)N2CCC[C@]2(c2ccccc2)C1 (some centres undefined),-2.31%
14,Fc1ccccc1/C=N/Nc1cc(N2CCCCC2)ncn1,-0.85%
15,CCOc1cc(N2CCOCC2)c(OCC)cc1NC(=O)COC(=O)[C@H](Cc1c[nH]c2ccccc12)NC(C)=O,22.1%
16,CC(=O)Nc1ccc(N2CCOCC2)c(C(=O)Nc2cccc(C)c2)c1,-5.97%
17,CC(=O)N1C[C@@H](CO)[C@@H](N(C)C(=O)C(C)(C)C)C[C@H]1c1ccccc1Br,-17.9%
18,CN(C(=O)c1cccc(OC2CCN(S(=O)(=O)N(C)C)CC2)c1)C1CCOC1 (centres undefined),-15.9%
19,CC(C)(C)c1ccc(S(=O)(=O)NCC2CCN(C(=O)C(=O)c3cc4ccccc4o3)CC2)cc1,3.67%
20,Cc1cccc(OCC(O)Cn2c(=N)n(CCN3CCOCC3)c3ccccc32)c1 (centres undefined),-7.65%
21,CC1(C)OC(=O)C2=C(C[C@@H](C3CCCCC3)O[C@@H]2c2ccc(Cl)cc2)O1,-31%
22,Cc1nc(N2CCN(c3ccccn3)CC2)c2c(C)c(C(=O)Nc3ccc(F)c(Cl)c3)sc2n1,-1.25%
23,COC(=O)C1(C(=O)OC)C/C=C\CN(S(=O)(=O)c2ccccc2[N+](=O)[O-])CCC1,-2.45%

row,SMILES,inhibition
1,COc1cccc(OCc2cc(/C=N/NC(=O)c3nc(Cl)c(Cl)c(N)c3Cl)ccc2OC)c1,-5%
2,CC1CCCN(c2cccc3c2S(=O)(=O)N(Cc2ccc(F)cc2)[C@@H](C)[C@H](c2ccccc2)O3)C1 (some centres undefined),-13.7%
3,COc1ccc2[nH]c(C(=O)Nc3ccccc3Cl)cc2c1,-23.7%
4,COC(=O)[C@]12CCCCC=C1N(Cc1ccco1)C(=O)[C@H](CC(=O)NCCCCc1ccccc1)C2,12.7%
5,Cn1c2ccccc2c(=O)c2c(=O)n(Cc3ccco3)c(COc3ccccc3)nc21,62.5% (active)
6,C/C(N)=C(/C#N)C(=O)COC(=O)c1cc(-c2ccc(C)cc2)nc2ccccc12,-4.69%
7,C[C@@H]1CN([C@@H](C)CO)S(=O)(=O)c2ccc(C#Cc3cccc(F)c3)cc2O[C@H]1CN(C)S(=O)(=O)c1cn(C)cn1,68.3% (active)
8,O=C(NCCN1CCOCC1)c1ccc2c(c1)N(Cc1cccc(Cl)c1)C(=O)c1ccccc1S2(=O)=O,-0.54%
9,Cc1ccc(SCC(=O)Nc2ccc3c(c2)OCCO3)cc1,-11.4%
10,CCOC(=O)c1cc2c(ccn2C)n1CC(=O)N1CCC(C)CC1,-7.37%
11,CCOc1ccc(N2CC(C(=O)N/N=C/c3sccc3C)CC2=O)cc1 (centres undefined),105% (active)
12,C=CCC[C@@H](CCCCC)OC(=O)/C=C/[C@@H](O)[C@H](O)C[C@H](O)CC=C,-5.68%
13,CCOC(=O)N1CCN(C(=O)C[C@H]2C[C@@]3(C(=O)OC)C(=C[C@H](C4CCCC4)O[C@@H]3C)N(Cc3ccccc3)C2=O)CC1,-6.31%
14,O=C(COC(=O)c1cc(S(=O)(=O)N2CCOCC2)ccc1Cl)NCCc1ccccc1,-6.27%
15,CC(=O)Nc1cccc(NC(=O)c2ccc3c(c2)CCN3S(C)(=O)=O)c1,50% (active)
16,C/C(=N/Nc1ccc(Cl)cc1)c1cnnc(-c2ccccc2)n1,8.2%
17,Cc1cc(Cl)ccc1OCCCC(=O)NCc1ccccn1,2.84%
18,C=CCn1c(=O)c(C(=O)NCc2ccc3c(c2)OCO3)c(O)c2ccccc21,-8.39%
19,Cc1cccc(C)c1NC(=O)C(c1cccc2ccccc12)n1c(=O)c(-c2ccco2)nc2ccccc21 (centres undefined),-9.07%
20,COc1ccc(-c2cc(C(F)(F)F)nc(SCCC(=O)NCc3ccco3)n2)cc1,-2.48%
21,COc1ccc(NC(=O)CN(C)C(=O)c2cc(C)oc2C)cc1,-28%
22,O=C(O)CSCc1ccc(C(=O)O)o1,8.93%
23,Cc1cc2c(cc1S(=O)(=O)CCC(=O)NCc1ccccc1)OCC(=O)N2,8.55%

row,SMILES,inhibition
1,COc1ccc(C(=O)C(OP(=O)(OC)OC)c2ccccc2OC)cc1 (centres undefined),-8.05%
2,COc1ccc(-c2ccc(CN3C(CC(C)C)C(=O)N(Cc4cn(CC5CCCCC5)nn4)CCS3(=O)=O)cc2)cc1 (centres undefined),-8.03%
3,C[C@H](O)[C@@H]1C(=O)N2CCc3c([nH]c4c(-c5ccc6c(c5)OCO6)cccc34)[C@@H]2C[C@@H]1N(C)C(=O)c1ccco1,60.8% (active)
4,COc1ccc(CNC(=O)C(c2ccc(O)cc2)N(Cc2ccco2)C(=O)c2snc(C(N)=O)c2N)cc1 (centres undefined),65% (active)
5,C=CCn1c(=O)c2ccccc2n2c(SCC(=O)N3CCCc4ccccc43)nnc12,5.64%
6,O=C(NCc1cccnc1)c1ccc2nc([C@@H]3O[C@H](CO)[C@H](O)[C@H](O)[C@H]3O)[nH]c2c1,1.36%
7,Cc1[nH]c2ccccc2c1CC(=O)Nc1ccc(Nc2cccnc2)c(-c2cccc(Cl)c2)c1,-0.4%
8,CC(=O)Oc1ccc(Cn2c(C)c(C(=O)NCc3ccc(C#N)cc3)sc2=O)cc1,85.1% (active)
9,O=C(/C=C(O)/C=C/c1ccc(O)cc1)/C=C/c1ccc(O)cc1,68.2% (active)
10,CS(=O)(=O)N1CCc2cc(C(=O)Nc3ccccc3)ccc21,9.11%
11,CCCCCc1c(Cc2ccccc2)ncn1CCc1ccccc1OC,66.2% (active)
12,CCCCNc1c(-c2cccc(Sc3ccc(OC)cc3)c2)nc2ccccn12,87.9% (active)
13,COc1ccc(CCNc2nc(C)cc(C)n2)cc1OC,-1.79%
14,Cc1cc(Cl)c(S(=O)(=O)NCc2cccnc2)cc1OCC(N)=O,-0.54%
15,CCN(CC)Cc1c(C(=O)N/N=C/c2cccc(OCc3ccc(F)cc3)c2)nnn1-c1nonc1N,-24.4%
16,CCc1cccc(CC)c1N1C(=O)CC(Sc2ccccc2N)C1=O (centres undefined),-2.71%
17,COc1ccc(S(=O)(=O)N2CCC(C(=O)NCCC(=O)NCc3cccc(OC)c3)CC2)cc1,-10.5%
18,COc1ccc(OCCNC(=O)c2cc(C3CC3)nc3c2cnn3C(C)C)cc1,48.8% (active)
19,CN(CC(=O)O)S(=O)(=O)c1ccc2oc3ccccc3c2c1,-5.94%
20,COc1cccc(-c2cnc3c(NC(C)=O)cc(-c4cc(F)ccc4OC)cn23)c1,56.7% (active)
21,Cc1cccc(C)c1NC(=O)C(c1cccc(F)c1)N1CCN(C)CC1 (centres undefined),-12.4%
22,OC(CN=c1sc2ccccc2n1CC(O)COc1ccccc1)COc1ccccc1 (centres undefined),67.2% (active)
23,Cc1ccc(-c2cc(=O)[nH]c(NCc3ccccc3)n2)cc1,-9.41%

row,SMILES,inhibition
1,O=C(CSc1nc2[nH]c(=O)[nH]c(=O)c2s1)Nc1cccc(F)c1,-17.1%
2,CCc1nnc(NC(=O)CSc2nnnn2-c2cccc(C(C)=O)c2)s1,-22.1%
3,Cc1cc(C)n2c(Nc3c(C)cccc3C)c(CCc3ccccc3)nc2n1,5.85%
4,COc1ccccc1C(=O)N1O[C@]23C=C[C@]14C[C@@H](O)CC[C@]4(C)C2CC[C@]1(C)[C@@H]([C@H](C)/C=C/[C@H](C)C(C)C)CC[C@H]13 (some centres undefined),2.31%
5,Cc1cccc(NC(=O)C2CCN(S(=O)(=O)c3cccc4cccnc34)CC2)c1,32.8%
6,O=C(NCCc1c[nH]c2ccccc12)C1CCN(Cc2ccc(Br)cc2)CC1,2.79%
7,COc1ccc(CNC(=O)COC(=O)c2c(C)nn(-c3ccccc3)c2C)cc1OC,-1.94%
8,Clc1ccc2nc(-c3ccccc3)nc(C(Cl)Cl)c2c1,2.4%
9,COc1ccc(NC(=O)c2oc3ccc(S(=O)(=O)N4CCOCC4)cc3c2C)cc1,57.4% (active)
10,c1ccc(CSc2ncnc3c2sc2nc(N4CCOCC4)c4c(c23)CCCC4)cc1,-16.6%
11,CC[C@H](NC(=O)[C@H](Cc1ccccc1)NC(=O)[C@H]1O[C@@H](n2cnc3c(=O)[nH]c(N)nc32)[C@H](O)[C@@H]1O)c1ccccc1,-41.7%
12,C=CCNC(=O)c1cc2nc(C3CC3)cc(C(F)F)n2n1,7.57%
13,CSc1ncnc2c1ncn2CC(=O)C1CCC2C3CCC4=CC(=O)CCC4(C)C3CCC12C (centres undefined),61.8% (active)
14,CCC(C(=O)OCC(=O)Nc1c(Cl)cc(Cl)cc1Cl)c1ccccc1 (centres undefined),15.1%
15,O=[N+]([O-])c1ccc(N/N=C/c2ccccc2)cc1,61.6% (active)
16,CCCCCn1nnnc1C1c2ccccc2C(=O)N1Cc1ccco1 (centres undefined),-12.2%
17,O=C(Oc1ccc(-c2nnco2)cc1)c1ccc(F)c(S(=O)(=O)N2CCOCC2)c1,84.1% (active)
18,CSc1ccc(Oc2cccc3c2S(=O)(=O)N([C@H](C)c2ccccc2)C[C@@H](COCc2ccccc2)O3)cc1C,5.23%
19,CCC(C)(C)NC(=O)c1cc([N+](=O)[O-])ccc1N1CCCCC1,-10.4%
20,COc1ccc(C(C(=O)NCc2ccccc2)n2c(=O)c(-c3ccccc3)nc3ccccc32)cc1 (centres undefined),-24.7%
